Screening results: PubChem BioAssay, several laboratories
Only some compounds are listed: those with a hit (about 1.2% of all), similar ones and a draw of the others.
Bfl-1 A1 inh: inhibitors of the anti-apoptotic protein A1, read as caspase activation | MEF A1-2A-BIM cells, Caspase-Glo 3/7 luminescence, 3 h; percent of clofoctol response, vehicle zero | caspase activation, % (no concentration beside the values) | 330,000 compounds, 0.066% hits | AID 2462;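 active = over half of replicate activation scores above 10%, or exactly half above 10 with the replicate mean above 10; inconclusive = replicate mean below 10 yet half the replicates above 10; inactive = over half of replicates below 10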
MsrA inh: bovine MsrA inhibition; purified bovine MsrA, absorbance read-out; inhibition, % at 15.5 µM; 360,000 compounds, 0.75% hits; in the data active = inhibition above about 4.5%;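 also: 0% = vehicle wells with enzyme and 100% = reference inhibitor wells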
procasp3 activ: procaspase-3 (human) activation; AID 463141; recombinant procaspase-3 D3A, Ac-DEVD-pNA absorbance 405 nm; P42574; 330,000 compounds, 0.11% hits; activation, % at 8.5 µM;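 active = activation above the mean of all tested compounds plus 3 SD, cut at about 21% in these data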;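 also: 0% = DMSO alone and 100% = DMSO wells spiked with extra 5 µM PC-3 D3A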
Target sequence (P42574 whole entry D9A/D28A/D175A): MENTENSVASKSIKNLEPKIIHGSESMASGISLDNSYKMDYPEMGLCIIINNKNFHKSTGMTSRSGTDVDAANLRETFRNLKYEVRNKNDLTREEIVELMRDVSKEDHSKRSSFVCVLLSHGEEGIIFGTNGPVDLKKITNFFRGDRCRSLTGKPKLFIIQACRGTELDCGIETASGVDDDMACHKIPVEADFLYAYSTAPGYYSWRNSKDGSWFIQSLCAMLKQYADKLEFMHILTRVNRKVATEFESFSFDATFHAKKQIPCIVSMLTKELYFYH
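Assay system: Procaspase-3 D3A mutant, all three cleavage aspartates alanine. Buffer or medium: Zinc-free HEPES saline buffer with Triton X-100. Times: 1 h compound preincubation, 2 h substrate hydrolysis at 25 °C. Measured by: 405 nm absorbance of p-nitroaniline, reads at 0 and 120 min. Read-out basis: percent activation relative to control range. Replicates: singlicate.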
MsrA act: bovine methionine sulfoxide reductase A activation. purified bovine MsrA, absorbance read-out. 360,000 compounds, 0.3% hits. activation, % at 10.6 µM. AID 602163; in the data active = activation above about 7.5%;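 also: 0% = vehicle and 100% = reference activator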
proCasp7 act: counter-screen: procaspase-7 (human) activation. AID 463210. 330,000 compounds, 0.093% hits. activation, % at 8.5 µM. recombinant procaspase-7, Ac-DEVD-pNA absorbance 405 nm; D23A/D198A/D206A triple mutant, cannot self-cleave; scale: DMSO 0, 5 µM enzyme 100;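 active = percent activation above the screen-wide mean plus 3 SD, cut at about 25% in these data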
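Assay system: Uncleavable procaspase-7 mutant enzyme / Input: 2 µM procaspase-7 mutant as dispensed / Dosing: single nominal 8.5 µM compound dose, 0.8% DMSO final / Timing: 1 h enzyme–compound preincubation and 2 h substrate reaction, both 25 °C / Detection: p-Nitroaniline absorbance at 405 nm, read at 0 and 120 min / Replication: singlicate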
PC3 dual counter: counter-screen: procaspase-3 (human) activation. recombinant PC-3 D3A, Ac-DEVD-pNA absorbance 405 nm; aspartates 9, 28, 175 changed to alanine; 100% = enzyme control. activation, % at 8.5 µM. 290 tested, under 10 active. shares compounds with proCasp7 act;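 active = mean percent activation across triplicates above a set limit taken from the earlier primary procaspase-3 screen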;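 also: 0% = DMSO wells and 100% = DMSO wells with 5 µM added PC-3 D3A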
Procasp7 act: activates human procaspase-7, confirming dual procaspase activators; shares compounds with proCasp7 act; recombinant procaspase-7, Ac-DEVD-pNA absorbance 405 nm; D23A/D198A/D206A mutant that cannot self-cleave; activation, % at 8.5 µM; 290 tested, under 10 active;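 active = mean activation above a set limit carried over from the earlier primary screen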;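 also: 0% = DMSO only and 100% = DMSO with added 5 µM PC-7 enzyme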
* = called active by the depositor; u = inconclusive; x = no result given.

SMILES | Bfl-1 A1 inh | MsrA inh | procasp3 activ | MsrA act | proCasp7 act | PC3 dual counter | Procasp7 act
CCCCn1c(/C=C/c2ccco2)nc2ccccc21 | -0.2 | -0.2 | -1.7 | -0.5 | -6.5 | x | x
COc1ccccc1CCn1cnc(-c2cccc(Cl)c2)c1CC(C)C | x | 1.0 | x | x | x | x | x
CC1=CC(=O)O[C@@H]1[C@@]1(C)C[C@H]2OC(=O)C[C@H]3[C@@H](C)C(=O)C(O)=C1[C@@]23CO | 0.9 | -0.1 | -2.3 | -0.8 | -8.3 | x | x
CN1CCN(C(=O)/C=C/c2ccc3c(c2)OCO3)CC1 | 0.3 | 2.1 | 1.4 | -2.1 | 2.2 | x | x
COC(=O)[C@]12C[C@H](CC(=O)NCc3ccc(OC)c(OC)c3)C(=O)N(CCc3ccc(OC)c(OC)c3)C1=C[C@H](C(C)(C)C)O[C@@H]2C | x | -0.2 | x | x | x | x | x
COc1ccc(-c2cc(C(F)F)n3ncc(C(=O)N4CCCCC4)c3n2)cc1 | 0.4 | 0.4 | -1.2 | -1.7 | 12.1 | x | x
CC(C)(C)C1=CC(=Nc2ccccc2N)C=C(C(C)(C)C)C1=O | 0.5 | 0.3 | -5.7 | -2.1 | 1.6 | x | x
COCC(=O)Nc1cccc(Br)c1 | 0.4 | -1.3 | 4.7 | 1.1 | 26.1* | 2.5 | -2.5
CCOC(=O)c1ccc2nc(Nc3nc4ccc(F)cc4s3)sc2c1 | -0.1 | -0.8 | 20.4 | -4.0 | 30.6* | -27.2 | -35.4
CC1(C)CC(=O)C2=C(C1)NC(=O)NC2c1ccc(Cl)cc1 (configuration not stated) | 0.4 | -0.2 | -3.0 | -1.4 | -1.5 | x | x
c1ccc(C2=NN(c3ccccc3)CC2)cc1 | -5.8 | 0.1 | 36.5* | -7.7 | 38.7* | -29.8 | -34.5
COc1ccc(-c2cc3nc(-c4ccccc4)cc(N4CCCC(O)C4)n3n2)cc1 (configuration not stated) | 1.6 | 0.8 | 28.9* | -0.2 | 58.4* | -1.6 | -5.1
Cc1ccc(N/N=C/c2ccncc2)cc1 | 1.0 | -0.5 | 2.4 | -2.1 | 5.8 | x | x
CN(C(=O)c1cccc(NC(=O)Cc2ccc(NC(=O)C3CCCN(C(=O)c4ccccc4)C3)cc2)c1)C1CC1 (configuration not stated) | x | 0.2 | x | x | x | x | x
COc1ccc(-c2cc(C(F)F)n3ncc(C(=O)N4CCc5ccccc5C4)c3n2)cc1 | -1.0 | 0.7 | 5.4 | -2.3 | 26.3* | -29.9 | -35.5
O=C(Nc1cccc(O)c1)c1cccc(S(=O)(=O)N2CCCC2)c1 | -4.2 | 1.5 | -6.9 | -2.0 | 25.7* | 1.0 | 0.8
Cc1cccc(C2=NN(c3ccccc3)[C@H](CO)[C@H]2c2ccccc2)c1 | x | x | 20.3 | -2.5 | 34.6* | -30.5 | -34.4
COc1ccc(-c2cc3nc(-c4ccccc4)cc(N4CCC(O)CC4)n3n2)cc1 | -0.7 | 0.5 | -2.4 | -8.7 | 32.4* | -0.8 | -5.5
CCN(Cc1nc2cc(Cl)ccc2c(=O)[nH]1)C(=O)c1cc(C2CC2)nn1-c1ccccc1 | x | 0.0 | x | -4.1 | x | x | x
COC(=O)c1cc(=O)n2c(sc3ccccc32)c1C#N | 0.5 | 0.0 | 19.2 | -3.3 | 26.2* | -28.7 | -35.4
CC1CCC(C(C)C)C(OC(=O)COC(=O)c2cc(O)ccc2N)C1 (configuration not stated) | 0.4 | 0.5 | 40.8* | -0.4 | 49.7* | -30.0 | -35.4
Cc1ccc(N)cc1NC(=O)CN1CCOCC1 | 0.2 | -0.6 | 12.9 | -7.4 | 26.1* | 2.5 | -1.0
CCN1CCc2c(C#N)c(N3CCOCC3)nc(N3CCOCC3)c2C1 | -0.1 | 0.7 | 0.6 | -3.3 | -10.9 | x | x
O=C(O)c1ccc(S(=O)(=O)NN=Cc2c[nH]c3ccccc23)cc1 | x | 2.1 | x | -15.6 | x | x | x
CCN1C(=O)N/C(=C/c2ccc(Sc3ccc(C)cc3)o2)C1=O | 0.9 | 1.4 | 37.8* | -1.4 | 70.5* | -26.1 | -25.6
O=C(CN1CCN(Cc2cccc(C(F)(F)F)c2)CC1)NCC(=O)Nc1ccc(F)c(F)c1F | x | 0.6 | x | -5.1 | x | x | x
